Measurements pooled from the literature.
Each line is one published result; the experiments were not run side by side.
Target: Serine/threonine-protein kinase tousled-like 2 (TLK2, Homo sapiens, UniProt Q86UE8)

Cc1cc(NC(=O)c2cccc3cc(-c4cccc5[nH]nc(N)c45)ccc23)ccc1F
activity vs control (enzyme activity; inhibitor; 0.1 µM): 100%

CCN(CC)c1ccc(C2=NNC(=O)CC2C)cc1[N+](=O)[O-] (stereo not drawn)
remaining activity (enzyme activity; inhibitor; 10 µM): 82%

CNC(=O)c1cc(Oc2ccc(NC(=O)Nc3ccc(Cl)c(C(F)(F)F)c3)cc2)ccn1
inhibition (enzyme activity; inhibitor; 10 µM): -1%

Cc1ccc(C(=O)NCc2ccsc2)cc1C#Cc1cn(C(C)C)c2ncnc(N)c12
activity vs control (enzyme activity; inhibitor; 1 µM): 97%

CCCS(=O)(=O)Nc1ccc(F)c(C(=O)c2c[nH]c3ncc(-c4ccc(Cl)cc4)cc23)c1F
inhibition (enzyme activity; inhibitor; 1 µM): < 10%

Cc1cnc(NC2CCOCC2)nc1-n1cnc(C(=O)NC(CN)c2cc(F)cc(Cl)c2)c1 (stereo not drawn)
remaining activity (enzyme activity; inhibitor; radiometric; 1 µM): 100%

COc1cc2c(N3CCN(C(=O)Nc4ccc(OC(C)C)cc4)CC3)ncnc2cc1OCCCN1CCCCC1
remaining signal (cell-free assay; 0.5 µM): 96.2%

COc1cc(Cl)c(C(=O)N[C@@H](CN[C@H]2CC[C@@H](N)CC2)Cc2ccc(C#N)cc2)cc1-c1ccc(CN[C@H](C)c2ccc(C)cc2)o1
remaining activity (enzyme activity; inhibitor; 1 µM): 94%

O=C(NC[C@@H]1[C@H]2CN(C(=O)OCc3cc(C(F)(F)F)cc(C(F)(F)F)c3)C[C@@H]12)c1ccc2[nH]nnc2c1
remaining binding (cell-free assay; competition with immobilised ligand; 1 µM): 90%

c1ccc(CNc2nc(N3CCOc4ccccc43)nc3c2CCCC3)cc1
inhibition (target engagement in cells; inhibitor; chemoproteomics; 20 mM): -6.8%

CC(C)(O)[C@H]1CC[C@H](Nc2ccc3ncc(-c4cccc(C(F)(F)F)c4)n3n2)CC1
remaining activity (enzyme activity; inhibitor; 1 µM): 103%

CCCCN(CCCC)C(=O)CN1C[C@@H](c2cc(OC)c3c(c2)OCO3)[C@H](C(=O)O)[C@H]1CC(C)(C)CCC
remaining binding (cell-free assay; competition with immobilised ligand; 1 µM): 100%

Cc1sc(C(=O)NC2COC2)cc1-n1cc(NC(=O)Nc2c(F)cccc2Cl)cn1
remaining activity (enzyme activity; inhibitor; 10 µM): 97.2%

CNC(=O)Nc1ccc2c(c1)CC[C@@]21OC(=O)N(CC(=O)N(Cc2ccc(F)cc2)[C@@H](C)C(F)(F)F)C1=O
remaining binding (cell-free assay; competition with immobilised ligand; 1 µM): 100%

CCCOc1ccc(OC)c(F)c1C(=O)c1ccc(C(=O)N[C@@H]2CNC[C@H]2NC(=O)c2ccc3[nH]ncc3c2)cc1
remaining activity (enzyme activity; inhibitor; 10 µM): 90%

O=C1NC(c2ccccn2)Sc2ccccc21 (stereo not drawn)
remaining binding (cell-free assay; competition with immobilised ligand; 1 µM): 96%

O=C1NC(=O)c2cc(Nc3ccc(F)cc3)c(Nc3ccc(F)cc3)cc21
remaining signal (cell-free assay; 0.5 µM): 93.5%

C[C@H](c1ccc(F)cc1)N(Cc1cccc(C(=O)O)c1)C(=O)c1cnc2ccccc2c1
remaining binding (cell-free assay; competition with immobilised ligand; 1 µM): 97%

CC(C)(C)c1nc(-c2cccc(NS(=O)(=O)c3c(F)cccc3F)c2F)c(-c2ccnc(N)n2)s1
remaining activity (enzyme activity; inhibitor; radiometric; 1 µM): 96%

C[C@@H](c1cccc(C#N)c1)n1cc(Cl)cc(C(N)=O)c1=N
remaining binding (cell-free assay; competition with immobilised ligand; 1 µM): 100%

Cc1ccc(Nc2nccc(N(C)c3ccc4c(C)n(C)nc4c3)n2)cc1S(N)(=O)=O
remaining signal (cell-free assay; inhibitor; 0.5 µM): 85.6%
